Here are results for three compounds from article PMC7982424 (Acta Pharmaceutica Sinica. B, 2020).

In general, half-life refers to how long it takes for the measured level to halve. A high value points to slow loss. A word on the CC50: it is the concentration at which the toxic effect on the cells reaches its halfway point. A higher CC50 goes with lower toxicity to the cells.

Data set [1] in a line: Microsomal stability assay, human liver microsomes. Format: in vitro ADME. The conditions noted are these: human, pH 7.4. On the technique in general: Microsomes from liver hold many membrane-bound enzymes, among them those of drug oxidation.
The next data set concerns HIV-1NL4-3. As to the kind of experiment: Anti-HIV-1 assay in TZM-GFP cells. The conditions noted are these: for inhibition at 2 µM: Human immunodeficiency virus 1, read-out: Inhibition at 2 μmol/L; for inhibition at 20 µM: Human immunodeficiency virus 1, read-out: Inhibition at 20 μmol/L. Format: cell-based. In a few lines: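 TZM-GFP cells seeded at 1 × 10^4 per well; after 24 h, medium replaced with test compound at 20 μmol/L, with actives retested at 2 μmol/L. HIV-1NL4-3 (HEK 293FT-transfection stock, MT2-propagated, PEG-concentrated) added at MOI 1 24 h later. After 48 h, GFP-positive cells counted by imaging; inhibition relative to DMSO controls. Duplicates, at least two independent experiments.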

A further data set is described as follows: Cytotoxicity assay. Format: cell-based. The conditions noted are these: human, TZM-GFP cells. In a few lines:
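TZM-GFP cells were plated at 1 × 10^4 cells per well and exposed continuously to increasing concentrations of test compound for 72 h. Viable cells were counted by XTT. CC50 came from a log(inhibitor) vs normalized response, variable-slope fit for each independent assay, then averaged. Runs were in duplicate across at least two independent experiments; mean ± SD.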

A short description of data set [2]: Microsomal stability assay, mouse liver microsomes. Format: in vitro ADME. The conditions noted are these: mouse, pH 7.4.

As to `Cc1cn(CC(=O)N[C@@H](Cc2ccccc2)C(=O)N(C)c2ccc(Cl)cc2)c(=O)[nH]c1=O` [Compound 10, (S)-N-(4-Chlorophenyl)-N-methyl-2-(2-(5-methyl-2,4-dioxo-3,4-dihydropyrimidin-1(2H)-yl)acetamido)-3-phenylpropanamide], the half-life at 1 μmol/L in data set [1] was determined as 12 min; in data set [2], 4.6 min. The “Inhibition at 2 μmol/L” value in the data set on HIV-1NL4-3 (2 μmol/L compound, HIV-1 in TZM-GFP cells) is “exhibited inhibition”. Also, the CC50 at 72 h in “Cytotoxicity assay” was more than 50 µM.
For the compound `CN(C(=O)[C@H](Cc1ccccc1)NC(=O)CNC(=O)c1ccccc1)c1ccccc1` [Compound 18, (S)-N-(2-((1-(Methyl(phenyl)amino)-1-oxo-3-phenylpropan-2-yl)amino)-2-oxoethyl)benzamide], the results for the half-life at 1 μmol/L in data set [1] and in data set [2] were 15 min and 3.6 min, respectively. For the same compound, in the data set on HIV-1NL4-3, the inhibition at 2 µM worked out at 15%. The inhibition at 20 µM in the data set on HIV-1NL4-3 amounted to 96%. In the data set “Cytotoxicity assay”, this compound showed a CC50 at 72 h of more than 50 µM.
Regarding `CN(C(=O)[C@H](Cc1ccccc1)NC(=O)CNC(=O)c1ccccc1)c1cccc(F)c1` [Compound 23, (S)-N-(2-((1-((3-Fluorophenyl)(methyl)amino)-1-oxo-3-phenylpropan-2-yl)amino)-2-oxoethyl)benzamide], the half-life at 1 μmol/L in data set [1] turned out to be 12 min; in data set [2], 3.6 min. Besides, the inhibition at 2 µM in the data set on HIV-1NL4-3 came out at 3%. In addition, in the data set with HIV-1NL4-3, the inhibition at 20 µM is 94%. This compound also displayed a CC50 at 72 h in “Cytotoxicity assay” of more than 50 µM.
